Reference: ChEMBL document CHEMBL2163267, “Novel N-linked aminopiperidine inhibitors of bacterial topoisomerase type II with reduced pK(a): antibacterial agents with an improved safety profile” (J Med Chem, 2012)
Values after ≈ are worked out from the molar mass of the structure shown.

How the values were obtained:
[1] = test system: Streptococcus pneumoniae; assay: Antibacterial activity against penicillin-susceptible Streptococcus pneumoniae D39 after 18 to 24 hrs by CLSI broth microdilution method; format: functional
[2] = test system: Staphylococcus aureus; assay: Antibacterial activity against methicillin-susceptible Staphylococcus aureus after 18 to 24 hrs by CLSI broth microdilution method; format: functional
[3] = test system: Escherichia coli; assay: Antibacterial activity against Escherichia coli W3110 after 18 to 24 hrs by CLSI broth microdilution method; format: functional
[4] = test system: Pseudomonas aeruginosa; assay: Antibacterial activity against Pseudomonas aeruginosa PAO1 after 18 to 24 hrs by CLSI broth microdilution method; format: functional
[5] = Fraction unbound in human plasma at 10 uM by equilibrium dialysis method; format: ADME, cell-free
Procedure, shortened: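 Equilibrium dialysis. Compound at 10 μM in the plasma (donor) chamber against phosphate buffer, rotated at 37 °C for 16 h. Drug in the plasma and buffer samples quantified by LC-MS/MS after methanol protein precipitation with internal standard. Standard curve 10 nM to 10 μM.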

[6] = Octanol-phosphate buffer partition coefficient, log D of the compound at pH 7.4 by shake flask method; format: physicochemical
Procedure, shortened: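 Shake-flask partition between n-octanol and 10 mM phosphate buffer at pH 7.4. Shaken 1 h at 1200 rpm to reach equilibrium. Phases analysed by LC/UV, with MS for mass confirmation.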

[7] = Dissociation constant, pKa of the compound by pH metric assay; format: physicochemical
Procedure, shortened: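 pH-metric titration on an automated titrator, run in triplicate. Accuracy about 0.02 log units.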

[8] = Inhibition of Escherichia coli DNA topoisomerase 4 subunit ParC/DNA topoisomerase 4 subunit ParE ATPase activity after 24 hrs by malachite green staining-based colorimetric assay
[9] = target: Voltage-gated inwardly rectifying potassium channel KCNH2 (Homo sapiens, UniProt Q12809); assay: Inhibition of human ERG by Ionworks assay
[10] = test system: Staphylococcus aureus; assay: Antibacterial activity against vancomycin-resistant Staphylococcus aureus ARC 3186 after 18 to 24 hrs by CLSI broth microdilution method; format: functional
Procedure, shortened: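 CLSI broth microdilution in Mueller Hinton Broth 2. Inocula prepared from blood agar plates grown at 35 °C for 18–24 h. Compound in DMSO, 2% DMSO final, 11 doubling dilutions from 64 to 0.06 μg/mL. Plates read at 620 nm.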

Sequence of Voltage-gated inwardly rectifying potassium channel KCNH2 (Q12809 whole entry): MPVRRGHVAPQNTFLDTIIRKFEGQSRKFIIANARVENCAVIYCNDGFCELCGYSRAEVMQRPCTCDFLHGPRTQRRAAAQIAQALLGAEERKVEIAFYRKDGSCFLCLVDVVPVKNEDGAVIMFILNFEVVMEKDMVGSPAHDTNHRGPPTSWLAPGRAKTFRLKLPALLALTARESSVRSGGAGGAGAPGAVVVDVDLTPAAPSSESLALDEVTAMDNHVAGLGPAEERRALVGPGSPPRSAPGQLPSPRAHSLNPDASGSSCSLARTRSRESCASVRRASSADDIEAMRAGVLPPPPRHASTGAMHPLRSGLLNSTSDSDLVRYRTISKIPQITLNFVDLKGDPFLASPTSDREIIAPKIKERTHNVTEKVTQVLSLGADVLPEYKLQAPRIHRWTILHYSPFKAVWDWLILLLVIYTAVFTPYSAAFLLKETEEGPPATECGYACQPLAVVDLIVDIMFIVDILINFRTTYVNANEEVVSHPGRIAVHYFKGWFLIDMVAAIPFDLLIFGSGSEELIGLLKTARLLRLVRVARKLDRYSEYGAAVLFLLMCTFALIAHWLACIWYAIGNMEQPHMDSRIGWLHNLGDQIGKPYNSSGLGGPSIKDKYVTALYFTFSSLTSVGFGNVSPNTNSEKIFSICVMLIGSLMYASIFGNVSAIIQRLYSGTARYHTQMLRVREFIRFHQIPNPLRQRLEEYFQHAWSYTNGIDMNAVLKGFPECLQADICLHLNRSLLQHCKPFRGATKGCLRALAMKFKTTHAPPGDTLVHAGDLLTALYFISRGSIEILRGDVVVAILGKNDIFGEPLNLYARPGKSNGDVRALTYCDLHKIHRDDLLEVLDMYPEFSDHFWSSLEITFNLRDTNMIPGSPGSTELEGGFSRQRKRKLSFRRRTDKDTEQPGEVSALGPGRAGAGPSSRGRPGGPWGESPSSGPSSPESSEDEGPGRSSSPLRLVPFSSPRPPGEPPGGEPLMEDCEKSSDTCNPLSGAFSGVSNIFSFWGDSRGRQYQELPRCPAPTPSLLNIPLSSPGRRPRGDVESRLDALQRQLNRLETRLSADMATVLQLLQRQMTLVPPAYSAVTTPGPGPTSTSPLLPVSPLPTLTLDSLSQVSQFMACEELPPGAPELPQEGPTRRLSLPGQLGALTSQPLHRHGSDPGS

SMILES	MIC [1]	MIC [2]	MIC [3]	MIC [4]	fraction unbound at 10 µM [5]	logD [6]	pKa [7]	IC50 [8]	IC50 [9]	MIC [10]
COc1ccc2ncc(=O)n(CCN3CC[C@H](NCc4ccc5c(n4)NC(=O)CO5)[C@H](F)C3)c2c1	0.13 µg/mL (≈ 0.269 µM)	0.03 µg/mL (≈ 0.0622 µM)	0.5 µg/mL (≈ 1.04 µM)	8 µg/mL (≈ 16.6 µM)	–	–	–	–	–	–
N#Cc1ccc2ccc(=O)n(CCN3CC[C@H](NCc4cc5c(cn4)OCCO5)[C@H](O)C3)c2c1	–	0.06 µg/mL (≈ 0.13 µM)	1 µg/mL (≈ 2.17 µM)	> 8 µg/mL	0.19	0.46	8	25 nM	156000 nM	–
N#Cc1ccc2ccc(=O)n(CCN3CC[C@@H](NCc4cc5c(cn4)OCCO5)[C@@H](O)C3)c2c1	–	0.06 µg/mL (≈ 0.13 µM)	1 µg/mL (≈ 2.17 µM)	> 8 µg/mL	0.24	0.45	–	41 nM	117000 nM	–
N#Cc1ccc2ccc(=O)n(CCN3CC[C@H](NCc4ccc5c(n4)NC(=O)CO5)[C@H](O)C3)c2c1	–	0.25 µg/mL (≈ 0.527 µM)	0.5 µg/mL (≈ 1.05 µM)	2 µg/mL (≈ 4.21 µM)	0.21	0.11	–	17 nM	–	–
N#Cc1ccc2ccc(=O)n(CCN3CC[C@@H](NCc4ccc5c(n4)NC(=O)CO5)[C@@H](O)C3)c2c1	–	0.5 µg/mL (≈ 1.05 µM)	0.5 µg/mL (≈ 1.05 µM)	2 µg/mL (≈ 4.21 µM)	0.18	0.1	–	15 nM	–	–
COc1ccc2ncc(=O)n(CCN3CC[C@H](NCc4cc5c(cn4)OCCO5)[C@H](O)C3)c2c1	–	0.03 µg/mL (≈ 0.0642 µM)	0.5 µg/mL (≈ 1.07 µM)	8 µg/mL (≈ 17.1 µM)	0.19	–	–	5 nM	–	–
COc1ccc2ncc(=O)n(CCN3CC[C@@H](NCc4cc5c(cn4)OCCO5)[C@@H](O)C3)c2c1	–	0.06 µg/mL (≈ 0.128 µM)	1 µg/mL (≈ 2.14 µM)	> 8 µg/mL	0.14	–	7.97	6 nM	–	–
COc1ccc2ncc(=O)n(CCN3CC[C@H](NCc4ccc5c(n4)NC(=O)CO5)[C@H](O)C3)c2c1	–	0.06 µg/mL (≈ 0.125 µM)	0.25 µg/mL (≈ 0.52 µM)	2 µg/mL (≈ 4.16 µM)	0.14	0.39	–	17 nM	172000 nM	–
COc1ccc2ncc(=O)n(CCN3CC[C@@H](NCc4ccc5c(n4)NC(=O)CO5)[C@@H](O)C3)c2c1	–	0.13 µg/mL (≈ 0.271 µM)	0.25 µg/mL (≈ 0.52 µM)	2 µg/mL (≈ 4.16 µM)	0.05	0.37	–	23 nM	152000 nM	–
CO[C@H]1CN(CCn2c(=O)ccc3ccc(C#N)cc32)CC[C@H]1NCc1cc2c(cn1)OCCO2	0.13 µg/mL (≈ 0.273 µM)	0.13 µg/mL (≈ 0.273 µM)	4 µg/mL (≈ 8.41 µM)	> 8 µg/mL	0.54	0.63	7.99	55 nM	174000 nM	–
CO[C@H]1CN(CCn2c(=O)ccc3ccc(C#N)cc32)CC[C@H]1NCc1ccc2c(n1)NC(=O)CO2	0.5 µg/mL (≈ 1.02 µM)	0.13 µg/mL (≈ 0.266 µM)	1 µg/mL (≈ 2.05 µM)	8 µg/mL (≈ 16.4 µM)	0.5	0.32	–	28 nM	–	–
COc1ccc2ncc(=O)n(CCN3CC[C@@H](NCc4cc5c(cn4)OCCO5)[C@@H](OC)C3)c2c1	0.13 µg/mL (≈ 0.27 µM)	0.06 µg/mL (≈ 0.125 µM)	4 µg/mL (≈ 8.31 µM)	> 8 µg/mL	0.33	0.9	8.01	76 nM	75000 nM	–
COc1ccc2ncc(=O)n(CCN3CC[C@@H](NCc4ccc5c(n4)NC(=O)CO5)[C@@H](OC)C3)c2c1	0.25 µg/mL (≈ 0.506 µM)	0.06 µg/mL (≈ 0.121 µM)	1 µg/mL (≈ 2.02 µM)	4 µg/mL (≈ 8.09 µM)	0.28	–	8.17	76 nM	88000 nM	–
COc1ccc2ncc(=O)n(CCN3CC[C@@H](NCc4ccc5c(n4)NC(=O)CO5)[C@@H](F)C3)c2c1	0.13 µg/mL (≈ 0.269 µM)	0.03 µg/mL (≈ 0.0622 µM)	0.5 µg/mL (≈ 1.04 µM)	8 µg/mL (≈ 16.6 µM)	0.25	0.83	–	–	–	–
CO[C@H]1CN(CCn2c(=O)ccc3ccc(C#N)cc32)CC[C@@H]1NCc1cc2c(cn1)OCCO2 (single isomer, unassigned; enantiomer 1)	0.5 µg/mL (≈ 1.05 µM)	0.25 µg/mL (≈ 0.526 µM)	8 µg/mL (≈ 16.8 µM)	> 8 µg/mL	0.13	1.07	7.25	96 nM	176000 nM	–
CO[C@@H]1CN(CCn2c(=O)ccc3ccc(C#N)cc32)CC[C@H]1NCc1ccc2c(n1)NC(=O)CO2 (single isomer, unassigned; enantiomer 1)	0.25 µg/mL (≈ 0.512 µM)	0.13 µg/mL (≈ 0.266 µM)	2 µg/mL (≈ 4.09 µM)	> 8 µg/mL	0.27	0.81	7.53	35 nM	–	–
COc1ccc2ncc(=O)n(CCN3CC[C@H](NCc4cc5c(cn4)OCCO5)[C@@H](OC)C3)c2c1 (single isomer, unassigned; enantiomer 1)	0.25 µg/mL (≈ 0.519 µM)	0.25 µg/mL (≈ 0.519 µM)	8 µg/mL (≈ 16.6 µM)	> 8 µg/mL	0.11	1.27	7	113 nM	93000 nM	–
COc1ccc2ncc(=O)n(CCN3CC[C@@H](NCc4ccc5c(n4)NC(=O)CO5)[C@H](OC)C3)c2c1 (single isomer, unassigned; enantiomer 1)	0.13 µg/mL (≈ 0.263 µM)	0.03 µg/mL (≈ 0.0607 µM)	1 µg/mL (≈ 2.02 µM)	8 µg/mL (≈ 16.2 µM)	0.18	–	7.45	45 nM	27000 nM	–
COc1ccc2ncc(=O)n(CCN3CC[C@H](NCc4ccc5c(n4)NC(=O)CO5)[C@@H](F)C3)c2c1 (single isomer, unassigned; enantiomer B)	0.06 µg/mL (≈ 0.124 µM)	< 0.01 µg/mL	0.5 µg/mL (≈ 1.04 µM)	4 µg/mL (≈ 8.29 µM)	0.04	1.38	6.86	< 9 nM	–	–
COc1ccc2ncc(=O)n(CCN3CC[C@@H](NCc4cc5c(cn4)OCCO5)[C@H](O)C3)c2c1 (single isomer, unassigned; enantiomer B)	0.06 µg/mL (≈ 0.128 µM)	0.06 µg/mL (≈ 0.128 µM)	2 µg/mL (≈ 4.28 µM)	> 8 µg/mL	0.18	–	7.4	3 nM	–	–
COc1ccc2ncc(=O)n(CCN3CC[C@H](NCc4cc5c(cn4)OCCO5)[C@@H](F)C3)c2c1 (single isomer, unassigned; enantiomer B)	0.13 µg/mL (≈ 0.277 µM)	0.06 µg/mL (≈ 0.128 µM)	8 µg/mL (≈ 17 µM)	> 8 µg/mL	0.09	1.68	6.46	26 nM	–	–
CN[C@H](CC(C)C)C(=O)N[C@H]1C(=O)N[C@@H](CC(N)=O)C(=O)N[C@H]2C(=O)N[C@H]3C(=O)N[C@H](C(=O)N[C@H](C(=O)O)c4cc(O)cc(O)c4-c4cc3ccc4O)[C@H](O)c3ccc(c(Cl)c3)Oc3cc2cc(c3O[C@@H]2O[C@H](CO)[C@@H](O)[C@H](O)[C@H]2O[C@H]2C[C@](C)(N)[C@H](O)[C@H](C)O2)Oc2ccc(cc2Cl)[C@H]1O [VANCOMYCIN]	–	–	–	–	–	–	–	–	–	> 64 µg/mL
